Tests used:
[1] = target: Leukotriene B4 receptor 1 (Homo sapiens) (UniProt Q15722); test: Inhibition of BLT1 (unknown origin) at 10 uM relative to control
[2] = target: T1, Leukotriene B4 receptor 2 (Homo sapiens) (UniProt Q9NPC1); test: Inhibition of BLT2 (unknown origin) at 10 uM relative to control
T1 sequence (whole entry): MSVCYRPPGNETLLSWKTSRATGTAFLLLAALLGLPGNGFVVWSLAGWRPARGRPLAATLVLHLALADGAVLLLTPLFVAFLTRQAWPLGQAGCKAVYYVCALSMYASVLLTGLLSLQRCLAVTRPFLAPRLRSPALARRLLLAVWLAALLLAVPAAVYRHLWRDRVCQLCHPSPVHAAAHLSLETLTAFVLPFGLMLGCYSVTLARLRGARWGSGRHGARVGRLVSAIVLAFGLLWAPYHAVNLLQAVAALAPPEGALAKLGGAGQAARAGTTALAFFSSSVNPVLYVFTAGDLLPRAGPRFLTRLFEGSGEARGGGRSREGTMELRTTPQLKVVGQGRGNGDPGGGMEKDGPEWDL

[3] = Clearance in human hepatocytes at 1 uM measured over 6 hrs by LC/MS analysis relative to hepatic blood flow; type: ADME, cell-based, Liver, Hepatocyte; settings: read-out: CLH
Summary of the method: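 Cryopreserved human hepatocytes (1 million cells/mL) incubated with compound (1 µM) at 37 °C; compound remaining measured by LC/MS over duplicate 6-timepoint curves (0 to 6 h). The slope is taken from ln % remaining versus time. Clearance is expressed as percent of hepatic blood flow.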

[4] = Mean residence time in rat at 1 mg/kg, iv; type: ADME, organism-based; design: dose 1 mg/kg, route intravenous; settings: in vivo
Summary of the method: (§1)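 iv 1 mg/kg in 70 % PEG; po 10 mg/kg as suspension in 0.5 % methyl cellulose/0.015 % Tween. Blood sampled at 11 timepoints (0, 5, 15, 30 min, 1, 2, 4, 6, 8, 12, 24 h) per dose; mean of n = 3. Clearance expressed as percent of hepatic blood flow.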

[5] = Oral bioavailability in rat at 10 mg/kg; type: ADME, organism-based; settings: in vivo; summary of the method: as §1
[6] = Volume of distribution at steady state in cynomolgus monkey at 1 mg/kg, iv and 10 mg/kg, po; type: ADME, organism-based, Macaca fascicularis; settings: in vivo, read-out: Vdss; summary of the method: as §1
[7] = Plasma concentration in C57BL/6 mouse at 10 mg/kg, po after 2 hrs; type: ADME, organism-based; design: dose 10 mg/kg, route oral
[8] = system: Mus musculus; test: In vivo inhibition of FLAP in po dosed C57BL/6 mouse assessed as reduction of LTB4 production in calcimycin-stimulated whole blood after 2 hrs by ELISA; type: functional, organism-based
[9] = system: Mus musculus; test: In vivo inhibition of FLAP in C57BL/6 mouse assessed as LTB4 production in calcimycin-stimulated whole blood at 3 mg/kg, po after 2 hrs by ELISA (reference value: 100 +/- 13.3%); type: functional; design: scale not given: the % may be the effect or the level left
[10] = system: Mus musculus; test: In vivo inhibition of FLAP in C57BL/6 mouse assessed as LTB4 production in calcimycin-stimulated whole blood at 10 mg/kg, po after 2 hrs by ELISA (reference value: 100 +/- 13.3%); type: functional; design: scale not given: the % may be the effect or the level left
[11] = target: T2, Arachidonate 5-lipoxygenase-activating protein (Homo sapiens, UniProt P20292); test: Displacement of [125I]-L-691831 from human FLAP expressed in insect SF9 cell membranes after 2 hrs by Topcount analysis
T2 sequence (P20292 whole entry): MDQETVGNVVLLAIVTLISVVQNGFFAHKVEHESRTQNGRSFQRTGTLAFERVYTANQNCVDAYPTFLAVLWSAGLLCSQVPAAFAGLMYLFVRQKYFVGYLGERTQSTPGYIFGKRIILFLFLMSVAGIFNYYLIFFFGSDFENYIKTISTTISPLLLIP

[12] = target: Cytochrome P450 2D6 (Homo sapiens, UniProt P10635); test: Inhibition of CYP2D6 in human liver microsomes using dextromethorphan as substrate preincubated for 10 mins followed by NADPH addition measured after 6 mins; type: ADME
Summary of the method: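 Human liver microsomes (0.05 mg/mL protein) with cocktail substrates: 4 µM diclofenac (2C9), 3 µM dextromethorphan (2D6), 2.5 µM midazolam (3A4). Compound in 0.1 M potassium phosphate pH 7.4 preincubated 10 min at 37 °C; NADPH added, reaction 6 min at 37 °C.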

[13] = target: T3, Prostaglandin G/H synthase 2 (Homo sapiens) (UniProt P35354); test: Inhibition of cycloxygenase-2 (unknown origin) at 10 uM relative to control
T3 sequence (whole entry): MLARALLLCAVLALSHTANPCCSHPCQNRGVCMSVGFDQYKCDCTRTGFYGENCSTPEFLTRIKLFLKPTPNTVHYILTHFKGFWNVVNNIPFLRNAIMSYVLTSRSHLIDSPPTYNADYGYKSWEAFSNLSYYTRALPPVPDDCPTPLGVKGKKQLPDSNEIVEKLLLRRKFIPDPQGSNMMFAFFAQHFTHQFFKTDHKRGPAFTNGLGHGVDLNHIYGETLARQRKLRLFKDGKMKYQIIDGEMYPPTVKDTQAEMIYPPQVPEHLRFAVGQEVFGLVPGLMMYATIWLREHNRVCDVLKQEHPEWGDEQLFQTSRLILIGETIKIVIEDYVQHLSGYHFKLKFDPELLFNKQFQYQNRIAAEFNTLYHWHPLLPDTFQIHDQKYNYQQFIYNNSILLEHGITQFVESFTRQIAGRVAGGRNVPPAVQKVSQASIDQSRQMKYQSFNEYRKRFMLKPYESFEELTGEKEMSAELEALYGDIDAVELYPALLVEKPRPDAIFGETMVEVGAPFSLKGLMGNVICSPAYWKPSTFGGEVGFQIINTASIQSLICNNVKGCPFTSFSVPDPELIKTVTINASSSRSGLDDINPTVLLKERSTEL

Cytochrome P450 2D6, sequence (P10635 whole entry): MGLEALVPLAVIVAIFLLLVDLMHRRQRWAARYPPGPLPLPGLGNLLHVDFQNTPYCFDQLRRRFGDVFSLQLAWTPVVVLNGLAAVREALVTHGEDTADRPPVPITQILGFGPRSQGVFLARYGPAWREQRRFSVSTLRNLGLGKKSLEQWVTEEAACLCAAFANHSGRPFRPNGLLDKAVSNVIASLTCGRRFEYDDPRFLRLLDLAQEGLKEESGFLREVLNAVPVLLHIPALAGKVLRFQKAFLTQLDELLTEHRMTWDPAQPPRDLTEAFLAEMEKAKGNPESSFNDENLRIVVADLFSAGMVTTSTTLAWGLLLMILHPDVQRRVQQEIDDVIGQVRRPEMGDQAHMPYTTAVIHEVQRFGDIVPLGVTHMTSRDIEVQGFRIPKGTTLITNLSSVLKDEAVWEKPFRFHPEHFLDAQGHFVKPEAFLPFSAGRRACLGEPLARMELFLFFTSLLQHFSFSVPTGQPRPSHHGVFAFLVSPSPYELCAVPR
Leukotriene B4 receptor 1 (Homo sapiens), sequence (Q15722 whole entry): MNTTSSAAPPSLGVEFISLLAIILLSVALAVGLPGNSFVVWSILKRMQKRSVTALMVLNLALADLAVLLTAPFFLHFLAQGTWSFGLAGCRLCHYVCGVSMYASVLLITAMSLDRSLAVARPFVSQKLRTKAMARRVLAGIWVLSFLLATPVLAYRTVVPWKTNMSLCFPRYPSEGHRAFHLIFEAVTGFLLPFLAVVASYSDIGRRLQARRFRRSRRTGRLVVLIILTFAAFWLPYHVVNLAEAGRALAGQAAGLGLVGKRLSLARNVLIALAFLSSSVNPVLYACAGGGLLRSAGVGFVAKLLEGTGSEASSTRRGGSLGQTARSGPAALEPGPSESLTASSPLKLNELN

inhibition [1]: < 50%
inhibition [2]: < 50%
hepatic extraction ratio at 6 h, 1 µM [3]: 0.41
MRT [4]: 3.1 h
bioavailability [5]: 63%
Vd [6]: 0.5 L/kg
concentration at 2 h [7]: 14.8 µM
IC50 [11]: 1.7 nM
IC50 [12]: > 30 µM
inhibition [13]: < 50%
Compound: CN(C)C(=O)Cn1cc(-c2nc([C@@](C)(c3ccc(-c4cnc(N)nc4)cc3)C3CC3)no2)cn1 [BI 665915]
inhibition [8]: Dose-dependent effect
Activity [9]: 91%
Activity [10]: 35.2%

From ChEMBL document CHEMBL3414472, “Synthesis, SAR, and series evolution of novel oxadiazole-containing 5-lipoxygenase activating protein inhibitors: discovery of 2-[4-(3-{(r)-1-[4-(2-amino-pyrimidin-5-yl)-phenyl]-1-cyclopropyl-ethyl}-[1,2,4]oxadiazol-5-yl)-pyrazol-1-yl]-N,N-dimethyl-acetamide (BI 665915)” (J Med Chem, 2015)
